22 compounds from ChEMBL document CHEMBL3124921, “Discovery of nitropyridine derivatives as potent HIV-1 non-nucleoside reverse transcriptase inhibitors via a structure-based core refining approach” (Eur J Med Chem, 2014) can be followed below.

pEC50, pIC50: −log10 of the molar value. Where only a bound is given, the exact number is not on record here.

Data set [1] can be described thus: Selectivity index, ratio of CC50 for human MT4 cells to EC50 for HIV-2 ROD infected in human MT4 cells. The class given is toxicity, cell-based. The note with it: read-out: Ratio CC50/EC50. The essentials: (§1)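 MT-4 cells are seeded at 6 × 10⁵ cells/mL. Serial fivefold compound dilutions go into two triplicate series, one mock-infected and one virus-infected. After 5 days, viability is read by MTT reduction to formazan, with absorbance at 540 and 690 nm. EC50 comes from infected wells and CC50 from mock-infected wells. SI = CC50/EC50.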

Data set [2] in a line: Selectivity index, ratio of CC50 for human MT4 cells to EC50 for wild type HIV-1 3B infected in human MT4 cells. Type of data set: toxicity, cell-based. The note with it: read-out: Ratio CC50/EC50. The essentials:
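HIV-1 IIIB is added at 100–300 CCID50 per well to MT-4 cells seeded at 6 × 10⁵ cells/mL. Fivefold serial compound dilutions are run in triplicate, with a parallel mock-infected series for cytotoxicity. MTT viability is read at 540 and 690 nm after 5 days. SI = CC50 (mock-infected) / EC50 (infected).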

Data set [3] in a line: Selectivity index, ratio of CC50 for human MT4 cells to EC50 for HIV-1 RES056 harboring reverse transcriptase K103N/Y181C double mutant infected in human MT4 cells. The class given is toxicity, cell-based. The settings on record: read-out: Ratio CC50/EC50. The essentials:
as §1

The nature of data set [4]: Cytotoxicity against human MT4 cells assessed as growth inhibition after 5 days by MTT assay. Type of data set: cell-based. In short, it runs like this:
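Mock-infected MT-4 cells (6 × 10⁵ cells/mL) were run in parallel triplicate wells with serial fivefold compound dilutions added from 10× stocks and culture medium instead of virus. Viability was measured by MTT at day 5, reading absorbance at 540 and 690 nm.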
On the technique in general: Tetrazolium dyes change colour on reduction, which living cells bring about.

In data set [5] the test system is Human immunodeficiency virus 2. Kind of data set: Antiviral activity against HIV-2 ROD infected in human MT4 cells assessed as protection against virus-induced cytopathogenicity after 5 days by MTT assay. The note with it: Human immunodeficiency virus 2, ISOLATE ROD, MT4, 120 h. The class given is functional, organism-based. The essentials:
(§2)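 Compounds added at the start as 10× stocks to triplicate wells, then serially diluted fivefold. Virus stock at […] CCID50 was added to MT-4 cells resuspended at 6 × 10⁵ cells/mL. Viability was read by MTT reduction to formazan five days post-infection, with absorbance measured at 540 and 690 nm. EC50 is the concentration protecting against virus-induced cytopathicity.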
For orientation: Protection from cytopathic effect is a common read-out in antiviral testing.

Data set [6] concerns Human immunodeficiency virus 1. Kind of data set: Antiviral activity against HIV-1 RES056 harboring reverse transcriptase K103N/Y181C double mutant infected in human MT4 cells assessed as protection against virus-induced cytopathogenicity after 5 days by MTT assay. The settings on record: Human immunodeficiency virus 1, RES056, MT4, 120 h. Type of data set: functional, organism-based. In short, it runs like this:
as §1

Data set [7] relates to Human immunodeficiency virus 1. Put plainly: Antiviral activity against wild type HIV-1 3B infected in human MT4 cells assessed as protection against virus-induced cytopathogenicity after 5 days by MTT assay. Type of data set: functional, organism-based. The settings on record: Human immunodeficiency virus 1, 3B, MT4, 120 h. In short, it runs like this:
as §2

The target in data set [8] is Human immunodeficiency virus type 1 reverse transcriptase (Human immunodeficiency virus 1, UniProt Q72547). Put plainly: Inhibition of wild type HIV-1 reverse transcriptase using […] as template/primer assessed as inhibition of biotin-dUTP incorporation after 1 hr by microtiter plate ELISA reader analysis.

As to `Cc1cccc(C)c1Nc1cc(Nc2ccc(C#N)cc2)ncc1[N+](=O)[O-]`, the selectivity ratio in data set [1], in data set [2] and in data set [3] was under 1 in each case. The CC50 at 120 h in data set [4] amounted to 12.8 µM. Further, the pEC50 in data set [5], in data set [6] and in data set [7] was under 4.89 in each case.
As to `Cc1cccc(C)c1Oc1cc(Nc2ccc(C#N)cc2)ncc1[N+](=O)[O-]`, the selectivity ratio was under 1 in data set [1], 214 in data set [2] and under 1 in data set [3]. Also, in data set [4], the CC50 at 120 h turned out to be 126 µM. The results for the pEC50 in data set [5], in data set [6] and in data set [7] were under 3.90, under 3.90 and 6.24, respectively.
As for `Cc1cc(C)c(Oc2cc(Nc3ccc(C#N)cc3)ncc2[N+](=O)[O-])c(C)c1`, in data set [8], the pIC50 was 5.16. For the same compound, the selectivity ratio was under 1 in data set [1], 1250 in data set [2] and under 1 in data set [3]. Moreover, the CC50 at 120 h in data set [4] is 69.9 µM. For the same compound, the negative-log EC50 (pEC50) in data set [5] is under 4.16; in data set [6] it was under 4.16; in data set [7] it was 7.25.
On to `Cc1cc(C#N)cc(C)c1Oc1cc(Nc2ccc(C#N)cc2)ncc1[N+](=O)[O-]`, for which the pIC50 in data set [8] is 5.07. Besides, the selectivity ratio was under 1 in data set [1], 339 in data set [2] and under 1 in data set [3]. Moreover, the CC50 at 120 h in data set [4] was 36.1 µM. Moreover, the figures for the negative-log EC50 (pEC50) in data set [5], in data set [6] and in data set [7] were under 4.44, under 4.44 and 6.96, respectively.
On to `Cc1cc(Br)cc(C)c1Oc1cc(Nc2ccc(C#N)cc2)ncc1[N+](=O)[O-]`, for which the selectivity ratio in data set [1] is under 1; in data set [2], 45; in data set [3], under 1. In data set [4], the CC50 at 120 h worked out at 12.3 µM. The values for the pEC50 in data set [5], in data set [6] and in data set [7] were under 4.91, under 4.91 and 6.57, respectively.
In the case of `Cc1cc(Cl)cc(C)c1Oc1cc(Nc2ccc(C#N)cc2)ncc1[N+](=O)[O-]`, the selectivity ratio is under 1 in data set [1], 70 in data set [2] and under 1 in data set [3]. Besides, in data set [4], the CC50 at 120 h came to 11.1 µM. The pEC50 is under 4.96 in data set [5], under 4.96 in data set [6] and 6.80 in data set [7].
Take `COc1cccc(OC)c1Oc1cc(Nc2ccc(C#N)cc2)ncc1[N+](=O)[O-]`: the results for the selectivity ratio in data set [1], in data set [2] and in data set [3] were under 1, 74 and under 1, respectively. In data set [4], the CC50 at 120 h came to 319 µM. The values for the pEC50 in data set [5], in data set [6] and in data set [7] were under 3.50, under 3.50 and 5.37, respectively.
For the compound `N#Cc1ccc(Nc2cc(Oc3c(Cl)cccc3Cl)c([N+](=O)[O-])cn2)cc1`, the results for the selectivity ratio in data set [1], in data set [2] and in data set [3] were under 1, 44 and under 1, respectively. The half-maximal cytotoxic concentration (CC50) at 120 h in data set [4] came to 27.7 µM. In addition, the pEC50 in data set [5] is under 4.56; in data set [6], under 4.56; in data set [7] it was 6.21.
With `N#Cc1ccc(Nc2cc(Oc3c(Cl)cc(Cl)cc3Cl)c([N+](=O)[O-])cn2)cc1`, the selectivity ratio in data set [1] was under 1; in data set [2], 97; in data set [3], under 1. In addition, the CC50 at 120 h in data set [4] worked out at 16.2 µM. In addition, the figures for the negative-log EC50 (pEC50) in data set [5], in data set [6] and in data set [7] were under 4.79, under 4.79 and 6.77, respectively.
Regarding `N#Cc1ccc(Nc2cc(Oc3c(Cl)cc([N+](=O)[O-])cc3Cl)c([N+](=O)[O-])cn2)cc1`, the results for the selectivity ratio in data set [1], in data set [2] and in data set [3] were under 1, 2 and under 1, respectively. For the same compound, in data set [4], the CC50 at 120 h was found to be 26.5 µM. The pEC50 in data set [5] is under 4.58; in data set [6], under 4.58; in data set [7], 4.77.
Turning to `N#Cc1ccc(Nc2cc(Oc3c(Br)cc(Br)cc3Br)c([N+](=O)[O-])cn2)cc1`, the selectivity ratio in data set [1] was under 1; in data set [2], 65; in data set [3], under 1. Also, the CC50 at 120 h in data set [4] was found to be 7.49 µM. The pEC50 is under 5.13 in data set [5], under 5.13 in data set [6] and 6.96 in data set [7].
As to `Cc1cc(Br)c(Oc2cc(Nc3ccc(C#N)cc3)ncc2[N+](=O)[O-])c(Br)c1`, the negative logarithm of the IC50 (pIC50) in data set [8] was 4.98. Moreover, the selectivity ratio in data set [1] was under 1; in data set [2], 691; in data set [3], under 1. Moreover, the CC50 at 120 h in data set [4] amounted to 23.6 µM. Moreover, the results for the pEC50 in data set [5], in data set [6] and in data set [7] were under 4.63, under 4.63 and 7.47, respectively.
For the compound `N#Cc1ccc(Nc2cc(Oc3c(F)cc(F)cc3F)c([N+](=O)[O-])cn2)cc1`, the selectivity ratio in data set [1] was under 1; in data set [2], 5; in data set [3] it was under 1. For the same compound, the half-maximal cytotoxic concentration (CC50) at 120 h in data set [4] worked out at 3.54 µM. The results for the pEC50 in data set [5], in data set [6] and in data set [7] were under 5.45, under 5.45 and 6.14, respectively.
On to `Cc1cc(C)c(Nc2cc(Nc3ccc(C#N)cc3)ncc2[N+](=O)[O-])c(C)c1`, for which the selectivity ratio in data set [1] was under 1; in data set [2], 9; in data set [3] it was under 1. Moreover, in data set [4], the CC50 at 120 h worked out at 262 µM. Further, the pEC50 in data set [5] is under 3.58; in data set [6] it was under 3.58; in data set [7], 4.52.
In the case of `Cc1cc(Br)c(Nc2cc(Nc3ccc(C#N)cc3)ncc2[N+](=O)[O-])c(Br)c1`, the selectivity ratio in data set [1] is under 1; in data set [2], 43; in data set [3], under 1. Further, the CC50 at 120 h in data set [4] turned out to be 167 µM. The pEC50 was under 3.78 in data set [5], under 3.78 in data set [6] and 5.41 in data set [7].
Turning to `N#Cc1ccc(Nc2cc(Nc3c(F)cc(Br)cc3Br)c([N+](=O)[O-])cn2)cc1`, the selectivity ratio is under 1 in data set [1], 49 in data set [2] and under 1 in data set [3]. In data set [4], the CC50 at 120 h came to 149 µM. Also, the pEC50 in data set [5] is under 3.83; in data set [6] it was under 3.83; in data set [7] it was 5.52.
Turning to `Cc1ccc(Nc2cc(Oc3c(C)cc(C#N)cc3C)c([N+](=O)[O-])cn2)cc1`, the selectivity ratio in data set [1], in data set [2] and in data set [3] was under 1 throughout. Besides, the CC50 at 120 h in data set [4] amounted to 207 µM. Moreover, the pEC50 in data set [5], in data set [6] and in data set [7] was under 3.68 each time.
For the compound `Cc1cc(C#N)cc(C)c1Oc1cc(Nc2ccc([N+](=O)[O-])cc2)ncc1[N+](=O)[O-]`, the results for the selectivity ratio in data set [1], in data set [2] and in data set [3] were under 1, 200 and under 1, respectively. Also, the CC50 at 120 h in data set [4] stood at 141 µM. Further, the pEC50 is under 3.85 in data set [5], under 3.85 in data set [6] and 6.14 in data set [7].
In the case of `CC(C)Nc1cccnc1N1CCN(C(=O)c2cc3cc(NS(C)(=O)=O)ccc3[nH]2)CC1` [DELAVIRDINE], the values for the selectivity ratio in data set [2] and in data set [3] were over 71 and under 1, respectively. Besides, the CC50 at 120 h in data set [4] was over 36.2 µM. For the same compound, the results for the pEC50 in data set [6] and in data set [7] were under 4.44 and 6.29, respectively.
The matching figures for `O=C1Nc2ccc(Cl)cc2[C@@](C#CC2CC2)(C(F)(F)F)O1` [EFAVIRENZ]: over 1110, over 21, over 6.34 µM, 6.49 and 8.24.
Turning to `Cc1ccnc2c1NC(=O)c1cccnc1N2C1CC1` [NEVIRAPINE], the CC50 at 120 h in data set [4] was over 15 µM. Besides, the pEC50 in data set [6] was 5.39.
With `Cc1cn([C@H]2C[C@H](N=[N+]=[N-])[C@@H](CO)O2)c(=O)[nH]c1=O` [ZIDOVUDINE], the selectivity ratio in data set [1] is over 7720; in data set [2], over 12500; in data set [3] it was over 5960. In addition, the CC50 at 120 h in data set [4] was over 93.5 µM. Further, the negative-log EC50 (pEC50) in data set [5] is 7.92; in data set [6], 7.80.

The CC50 is the concentration at which the toxic effect on the cells reaches its halfway point. What is called pEC50 is the EC50 on a negative log10 scale, so that one unit is a factor of ten. By pIC50 is commonly meant the negative decadic logarithm of the IC50, by convention in mol/L.
